ABCG2 block – ABCG2 efflux pump inhibitors, primary screen, multiplex with ABCB1, IgMXP3 cells, flow cytometry. Broad substrate specificity ATP-binding cassette transporter ABCG2 (Homo sapiens), Q9UNQ0. JC-1 efflux. inhibition, % at 6.6 µM. 190,000 compounds, 0.1% hits;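 active means inhibition above 80%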;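 further: 0% = DMSO and 100% = nicardipine control wells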
Target sequence (Q9UNQ0 whole entry, looked up): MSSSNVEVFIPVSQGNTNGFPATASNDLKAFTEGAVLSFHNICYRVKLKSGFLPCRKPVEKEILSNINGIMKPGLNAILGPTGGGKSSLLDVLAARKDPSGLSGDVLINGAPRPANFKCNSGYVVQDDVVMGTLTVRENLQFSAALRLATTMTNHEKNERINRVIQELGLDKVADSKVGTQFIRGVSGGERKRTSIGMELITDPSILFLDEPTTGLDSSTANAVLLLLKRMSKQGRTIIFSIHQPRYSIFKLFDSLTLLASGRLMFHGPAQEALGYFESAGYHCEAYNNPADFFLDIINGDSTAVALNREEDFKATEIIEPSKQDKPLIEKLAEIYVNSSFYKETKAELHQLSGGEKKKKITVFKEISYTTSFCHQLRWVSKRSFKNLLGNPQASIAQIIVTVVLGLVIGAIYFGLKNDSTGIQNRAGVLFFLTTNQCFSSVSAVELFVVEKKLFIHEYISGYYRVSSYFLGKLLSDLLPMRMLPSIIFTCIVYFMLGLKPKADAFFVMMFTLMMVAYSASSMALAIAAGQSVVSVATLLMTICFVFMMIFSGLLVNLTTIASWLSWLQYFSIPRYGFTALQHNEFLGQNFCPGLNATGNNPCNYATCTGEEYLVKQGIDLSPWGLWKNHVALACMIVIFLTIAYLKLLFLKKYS
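System: two drug-resistant human cell lines, ABCG2 and ABCB1; controls: nicardipine high and DMSO low controls; times: 10 min exposure at 25 °C with rotation, no wash; detection: flow cytometry of retained JC-1 fluorescence; read-out basis: percent efflux inhibition, scaled nicardipine 100% to DMSO 0%; doses: one concentration, 6.6 µM final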
RAM network inh – inhibitors of the yeast RAM network, primary screen, dse1pr::URA3 reporter, 5-FOA selection | S. cerevisiae dse1pr::URA3 reporter, 5-FOA growth OD615, 2 d; analog-sensitive cbk1-as2 kinase mutant strain | inhibition, % at 50 µM | 190,000 compounds, 1.8% hits | AID 868, 2007;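 active means inhibition above a set limit, 3 SD over mean compound inhibition, cut at about 8.4% in these data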;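 further: 0% = DMSO-only wells with no growth and 100% = 10 µM 1-NA-PP1 full growth; inhibition rescues growth on 5-FOA so higher OD means more RAM inhibition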
WT yeast gro inh – growth inhibition of WT strain, primary screen, mitochondrial fusion inhibitor project, WT and mutant strains, chemical genetic | mitochondrial fusion phenotypic screen | inhibition, % at 10 µM | 190,000 compounds, 2.1% hits; in the data active means inhibition above about 58%; tested in S. cerevisiae
L major viab – Leishmania major promastigote growth inhibition, primary screen; Leishmania major promastigotes, resazurin fluorescence viability; inhibition, % at 10 µM; 200,000 compounds, 9% hits; AID 1063, 2008; in the data active means inhibition above about 50%;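 further: promastigotes grown with compound for 44 hours at 28 °C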
ABCB1 block – ABCB1 efflux pump inhibitors, primary screen, cell-based, multiplex, flow cytometry, ABCG2 counter-screen; CCRF-Adr cells, JC-1 efflux; inhibition, % at 6.6 µM; 190,000 compounds, 0.067% hits; in the data active means inhibition above about 40%;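 further: 0% = vehicle and 100% = reference inhibitor; higher value means more JC-1 retained so stronger ABCB1 efflux block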
Starred values were filed as active, the others as inactive. Compounds with a hit are over-represented: about 12% of the library has one in this group of screens.

How did CN(C)S(=O)(=O)c1cc(C(=O)NCCCn2ccc3ccccc32)ccc1Cl do in these assays?
ABCG2 block: 1; RAM network inh: 9.3*; WT yeast gro inh: 3; L major viab: -4; ABCB1 block: 0

How did CCn1c(-c2cc(-c3ccc(C)c(C)c3)nc3ccccc23)n[nH]c1=S do in these assays?
ABCG2 block: -5; RAM network inh: 0; WT yeast gro inh: 58*; L major viab: 33; ABCB1 block: -2

What do the screens show for `CCC(=O)N1CCN(c2ccc(NC(=S)NC(=O)c3cccc([N+](=O)[O-])c3)cc2)CC1`?
ABCG2 block: 8; RAM network inh: 5; WT yeast gro inh: -3; L major viab: -4; ABCB1 block: 2

Results for CCOC(=O)C1(Cc2ccccc2C(F)(F)F)CCN(C2CCN(C(C)C)CC2)CC1 ?
ABCG2 block: 3; RAM network inh: -1; WT yeast gro inh: 8; L major viab: 99*; ABCB1 block: 2

What do the screens show for `Cc1ccc(C(=O)C(C)[n+]2cccc(C(N)=O)c2)cc1` (centres undefined)?
ABCG2 block: 2; RAM network inh: 0; WT yeast gro inh: 5; L major viab: -12; ABCB1 block: 0

How did C(=N\Nc1nc2ccccc2[nH]1)/c1ccccc1 do in these assays?
ABCG2 block: 5; RAM network inh: 2; WT yeast gro inh: 3; L major viab: 47; ABCB1 block: 1

Results for CCc1ccc2c(c1)C1(NN=C(c3cccc4ccccc34)S1)C(=O)N2 (centres undefined) ?
ABCG2 block: -2; RAM network inh: 0; WT yeast gro inh: 19; L major viab: 99*; ABCB1 block: -1

Results for O=C(NC(=S)Nc1c(Cl)ccc2nsnc12)c1ccco1 ?
ABCG2 block: -7; RAM network inh: 2; WT yeast gro inh: 0; L major viab: -6; ABCB1 block: -1

Results for CC(=O)Nc1ccc(N(CC(O)Cn2c3ccccc3c3ccccc32)S(=O)(=O)c2ccc(C)cc2)cc1 (centres undefined) ?
ABCG2 block: -2; RAM network inh: 7; WT yeast gro inh: -12; L major viab: 62*; ABCB1 block: 0

How did CC1=NOC2(C1)N(C)c1ccccc1C2(C)C (centres undefined) do in these assays?
ABCG2 block: 1; RAM network inh: 2; WT yeast gro inh: 0; L major viab: -4; ABCB1 block: 0

How did COc1cc(OC)cc(-n2nnnc2SCC(=O)N2CCCc3ccccc32)c1 do in these assays?
ABCG2 block: 2; RAM network inh: 8.9*; WT yeast gro inh: 2; L major viab: 8; ABCB1 block: 1

How did CCCc1cc(N2CCN(C(=O)c3ccco3)CC2)n2c(nc3ccccc32)c1C#N do in these assays?
ABCG2 block: 10; RAM network inh: 2; WT yeast gro inh: 14; L major viab: 71*; ABCB1 block: 7

Results for O=C(c1ccccc1)N1CCN(CC#Cc2ccccc2)CC1 ?
ABCG2 block: 0; RAM network inh: 1; WT yeast gro inh: 14; L major viab: -6; ABCB1 block: 0

How did C/C(=C\C(=O)c1ccccc1)Nc1ccc(O)cc1 do in these assays?
ABCG2 block: 0; RAM network inh: 0; WT yeast gro inh: 10; L major viab: 17; ABCB1 block: 0

How did Cc1ccc(Cn2ncc3c(N4CCN(Cc5ccc(Cl)cc5)CC4)ncnc32)cc1 do in these assays?
ABCG2 block: 20; RAM network inh: 0; WT yeast gro inh: 64*; L major viab: 69*; ABCB1 block: 3

How did S=C(Nc1cccc(Cl)c1)NC1CCCCC1 do in these assays?
ABCG2 block: 21; RAM network inh: 0; WT yeast gro inh: 45; L major viab: 13; ABCB1 block: 2

What do the screens show for `C(=N\n1c2ccccc2c2ccccc21)/c1ccccc1`?
ABCG2 block: 17; RAM network inh: 8; WT yeast gro inh: -2; L major viab: -3; ABCB1 block: 1

What do the screens show for `Cn1c(NCCCN2CCOCC2)nc2c1c(=O)n(Cc1ccc(Cl)cc1Cl)c(=O)n2C`?
ABCG2 block: 4; RAM network inh: 2; WT yeast gro inh: -53; L major viab: 90*; ABCB1 block: 1

How did COC(=O)CNc1nc(Cl)nc(Nc2ccc(Cl)cc2)n1 do in these assays?
ABCG2 block: 0; RAM network inh: 3; WT yeast gro inh: -4; L major viab: 0; ABCB1 block: 0

How did CC(/C=C/c1ccccc1)=N/NC(=O)c1cccc(Br)c1 do in these assays?
ABCG2 block: 2; RAM network inh: 0; WT yeast gro inh: 52; L major viab: 72*; ABCB1 block: -1

What do the screens show for `Cc1cccc(C(=O)N[C@H](C(=O)Nc2nc3ccc(S(C)(=O)=O)cc3s2)C(C)C)c1`?
ABCG2 block: 5; RAM network inh: 2; WT yeast gro inh: 0; L major viab: 16; ABCB1 block: 1

What do the screens show for `CCOc1cccc(OCCCCN2CCOCC2)c1`?
ABCG2 block: 2; RAM network inh: 2; L major viab: 93*; ABCB1 block: 0

How did Cc1cccc(NC(=O)CSc2nnc(-c3ccco3)c(-c3ccco3)n2)c1C do in these assays?
ABCG2 block: -3; RAM network inh: 3; WT yeast gro inh: 5; L major viab: 87*; ABCB1 block: -1

What do the screens show for `COc1ccc(-c2cc3nc(C)cc(N4CC(C)CC(C)C4)n3n2)cc1` (centres undefined)?
ABCG2 block: 3; RAM network inh: 1; WT yeast gro inh: 70*; L major viab: 16; ABCB1 block: 0

What do the screens show for `Cc1ccc(SCCC(=O)NCCSCc2ccccc2C)cc1`?
ABCG2 block: 0; RAM network inh: 4; WT yeast gro inh: 33; L major viab: 3; ABCB1 block: 0

What do the screens show for `O=C1NC2(CCCCC2)C(=O)N1Cc1ccc([N+](=O)[O-])cc1`?
ABCG2 block: 17; RAM network inh: 1; WT yeast gro inh: 5; L major viab: 42; ABCB1 block: 1

What do the screens show for `CC1C(=O)N(c2ccc(S(=O)(=O)N(C)C)cc2)C1(/C=C/c1ccccc1)C(=O)NC1CCCC1` (centres undefined)?
ABCG2 block: -1; RAM network inh: 7; WT yeast gro inh: 1; L major viab: 54*; ABCB1 block: -1

How did Cc1ccc(C)c(N2CCN(C(=O)CCCN3C(=S)NC(C)(C)CC3C)CC2)c1 (centres undefined) do in these assays?
ABCG2 block: 3; RAM network inh: 1; WT yeast gro inh: -7; L major viab: 45; ABCB1 block: 1

Results for Cc1cccc(NC(=O)C2CCCN(C(=O)NC3CCCCC3)C2)c1C (centres undefined) ?
ABCG2 block: 1; RAM network inh: 2; WT yeast gro inh: -4; L major viab: -2; ABCB1 block: 0

Results for N=c1c2c(ncn1Cc1ccco1)Oc1ccc3ccccc3c1C2c1ccccc1 (centres undefined) ?
ABCG2 block: -1; RAM network inh: -1; WT yeast gro inh: 66*; L major viab: 96*; ABCB1 block: 2

Source: PubChem
